Assay outcomes deposited in PubChem BioAssay by several laboratories.
SENP1 inh: inhibitors of human SENP1 SUMO protease catalytic domain; hit rate 0.21% among 360,000; recombinant SENP1 catalytic domain, CyPet-SUMO1-YPet FRET cleavage; inhibition, % at 10 µM; AID 624204;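 active = inhibition at least 30% at 10 µM, raw YFP signal under a set limit, fluorescence ratio 0.5 to 1.5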;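 also: 0% = enzyme with DMSO and 100% = no enzyme wells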
Target sequence (Q9P0U3 419-644 limits assumed): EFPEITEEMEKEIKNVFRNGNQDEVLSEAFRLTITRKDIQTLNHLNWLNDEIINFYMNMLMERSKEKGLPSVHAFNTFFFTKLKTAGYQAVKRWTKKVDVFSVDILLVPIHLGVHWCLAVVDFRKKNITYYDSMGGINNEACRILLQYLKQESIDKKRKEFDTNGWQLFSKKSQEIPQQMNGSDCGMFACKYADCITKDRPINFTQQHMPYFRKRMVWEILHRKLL
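Assay system: hSENP1 catalytic domain, recombinant. Amount: SENP1 enzyme, 20 pM final. Schedule: 50 min reaction, RT, dark. Technique: FRET, CFP and YFP emission. Control set: no-enzyme wells low, DMSO-plus-enzyme wells high control.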
Platelet DG rel: modulates dense granule release in human platelets; human platelet-rich plasma, SFLLRN dense granule ATP release, luminescence; inhibition, %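 (compounds screened at 7.5 µM in platelet-rich plasma)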; hit rate 0.22% among 300,000;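 active = mean replicate score, as percent of positive control, at or above 50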
SENP6 block: SENP6 protease inhibition; Recombinant SENP6 catalytic domain, aminoluciferin luminescence; hit rate 1.8% among 330,000; Q9GZR1; inhibition, % at 10 µM;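 active = inhibition above about 50% at the single tested dose, limit read from the data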;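 also: plate controls were DMSO wells with enzyme for no effect and DMSO wells lacking enzyme for full effect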
SENP8 block-1: blocks the human protease SENP8; purified SENP8, Z-RLRGG-aminoluciferin cleavage, luminescence; inhibition, % at 10 µM; hit rate 1.2% among 330,000; in the data active = inhibition above about 50%
Target sequence (Q96LD8 whole entry, looked up): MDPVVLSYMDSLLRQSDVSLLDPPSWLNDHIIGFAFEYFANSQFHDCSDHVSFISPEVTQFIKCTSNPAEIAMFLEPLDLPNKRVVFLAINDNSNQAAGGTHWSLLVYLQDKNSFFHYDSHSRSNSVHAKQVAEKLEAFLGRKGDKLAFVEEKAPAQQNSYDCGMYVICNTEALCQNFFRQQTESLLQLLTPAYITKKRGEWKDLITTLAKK
SENP8 block-2: inhibitors of human SENP8 protease | hit rate 0.64% among 360,000 | inhibition, % at 20 µM | recombinant SENP8, Nedd8 substrate fluorescence | Q96LD8; in the data active = inhibition mostly above about 40%, no sharp cut-off; inactive = mostly below about 27%
SENP7 block: blocks the human protease SENP7 | Q9BQF6 | recombinant SENP7, Z-RLRGG-aminoluciferin luminescence, 40 min | inhibition, % at 5 µM | hit rate 1.5% among 330,000 | AID 434973;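 active = inhibition above about 50% at the single test dose, limit read from the data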;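 also: plate controls were DMSO with enzyme for no effect and no enzyme buffer wells for full effect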
SENP8 confirm: human SENP8 inhibition, confirmed; shares compounds with SENP7 block; Recombinant SENP8, Z-RLRGG-aminoluciferin luminescence, 60 min; inhibition, % at 12.5 µM; hit rate 40% among 6,200; AID 488912;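 active = mean inhibition across replicates above about 50%, limit read from the data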
SENP6 confirm: confirmation of human SENP6 protease inhibitors; recombinant SENP6, Z-RLRGG-aminoluciferin luminescence; AID 488915; shares compounds with SENP7 block; inhibition, % at 12.5 µM; hit rate 58% among 6,200
SENP7 confirm: confirmation of human SENP7 protease inhibitors; shares compounds with SENP7 block; recombinant SENP7, Z-RLRGG-aminoluciferin luminescence, 40 min; inhibition, % at 12.5 µM; hit rate 69% among 6,200
Casp3 SENP sel: inhibits human caspase-3 in SENP selectivity test; shares compounds with SENP7 block; purified caspase-3, Z-DEVD-aminoluciferin luminescence, 60 min; inhibition, % at 12.5 µM; hit rate 60% among 6,200;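 active = mean inhibition above about 50%, limit read from the data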;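 also: plate controls were enzyme with DMSO for no effect and wells without caspase-3 for full effect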
Target sequence (P42574 28-227 limits assumed): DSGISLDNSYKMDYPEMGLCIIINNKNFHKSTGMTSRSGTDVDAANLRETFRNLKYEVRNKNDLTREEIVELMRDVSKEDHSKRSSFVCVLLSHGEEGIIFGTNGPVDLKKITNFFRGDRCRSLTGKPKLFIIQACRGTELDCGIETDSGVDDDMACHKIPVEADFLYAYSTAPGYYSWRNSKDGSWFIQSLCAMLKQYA
Luc interf: luminescence interference (SENP counter-screen). shares compounds with SENP7 block. Pre-incubated SENP8/Z-RLRGG-aminoluciferin, luciferase luminescence interference. inhibition, % at 12.5 µM. hit rate 39% among 6,200. AID 488919;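 active = mean inhibition above about 50% when retested at one dose, limit read from the data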;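 also: plate controls were DMSO wells with completed reaction for no effect and substrate without enzyme for full effect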
* marks the source's active call; other numbers are inactive results; . = no result given. This is a sample that favours compounds with a hit; in the whole collection about 2.6% have one here.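 The calls were made as follows, unless noted: active = mean inhibition above about 50% in the one-dose retest (limit read from the data); inactive = the rest.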

SMILES	SENP1 inh	Platelet DG rel	SENP6 block	SENP8 block-1	SENP8 block-2	SENP7 block	SENP8 confirm	SENP6 confirm	SENP7 confirm	Casp3 SENP sel	Luc interf
C=CCNC(=S)Nc1ccc(OC(=O)Nc2ccc(Cl)c(Cl)c2)cc1	3	.	.	.	18	.	.	.	.	.	.
Clc1ccccc1Nc1ncnc(-n2cccc2)n1	0	2	81*	64*	24	72*	67*	68*	91*	60*	48
CN(C)P1(=O)N(C)CCN1C	-1	.	.	.	14	.	.	.	.	.	.
CC(=O)c1ccc2c(c1)C1C(Cl)C(Sc3ccccc3[N+](=O)[O-])CC1C(C(=O)O)N2 (stereo unspecified)	1	.	.	.	78*	.	.	.	.	.	.
CCN(CC)c1ccc(/C=C2\C(=O)NC(=S)N(c3ccc(OC)cc3OC)C2=O)o1	78*	10	0	1	14	3	.	.	.	.	.
N=Cc1c(O)n(-c2ccccc2)c(=O)n(-c2ccccc2)c1=O	0	9	-20	10	13	7	.	.	.	.	.
COc1ccc(CN2Cc3cc(N4CCCCC4)ccc3-n3nncc3C2)cc1	0	.	.	.	-115	.	.	.	.	.	.
O=C(O)CC1OCC=C2CN3CCC45C6=CC(=O)C(=O)C([N+](=O)[O-])=C6NC4C1C2CC35 (stereo unspecified)	19	-9	.	.	112*	.	.	.	.	.	.
CN1CCN(c2cc(N3CCCCCC3)c(F)cc2[N+](=O)[O-])CC1	1	2	-5	-16	22	-3	.	.	.	.	.
CC(C)C[C@H]1C(=O)N2CCC[C@H]2[C@]2(O)O[C@](NC(=O)[C@@H]3C=C4c5cccc6[nH]cc(c56)C[C@H]4N(C)C3)(C(C)C)C(=O)N12	-34	.	51*	36	-396	21	.	.	.	.	.
COc1ccc(CN2C(=O)NC(=O)/C(=C\c3ccco3)C2=O)cc1	-12	2	-3	-12	-3	-11	.	.	.	.	.
O=C1NC(=O)N(Cc2ccc(F)cc2)C(=O)/C1=C\c1ccc([N+](=O)[O-])s1	4	5	32	18	50*	4	.	.	.	.	.
C[C@@H]1COc2cccc(N3CCN(C)CC3)c2S(=O)(=O)N1	1	.	.	.	3	.	.	.	.	.	.
Cc1cccc(N=Nc2ccc(N(C)C)cc2)c1	4	3	90*	84*	16	87*	-24	83*	19	20	20
O=[N+]([O-])c1cccc(CN2CC=C(c3ccc(F)cc3)CC2)c1	2	-8	1	-5	18	-6	.	.	.	.	.
CN1C(=O)C(Cc2ccccc2)C(=O)N(C)C1=O	-2	.	.	.	9	.	.	.	.	.	.
COc1cc2c(c(OC)c1OC)-c1ccc(SC)c(=O)cc1C(NC(C)=O)CC2 (stereo unspecified)	-1	.	.	.	-4	.	.	.	.	.	.
CN1C(=O)C(=Cc2ccc(N3CCCCC3)o2)C(=O)N(C)C1=S	88*	4	-15	1	43*	11	.	.	.	.	.
Nc1nonc1C(=O)N/N=C/c1ccc([N+](=O)[O-])o1	2	2	13	9	34	3	.	.	.	.	.
O=C(Nc1ccccc1)c1c(O)[nH]c(=S)[nH]c1=O	2	-1	63*	52*	-3	61*	62*	54*	88*	82*	60*
COc1cc(/C=C/[N+](=O)[O-])ccc1O	3	-2	-5	4	17	-4	.	.	.	.	.
CN1CCN(c2ccc(S(C)(=O)=O)cc2[N+](=O)[O-])CC1	0	-9	8	-2	-2	6	.	.	.	.	.
N/C(=N\N=C\c1ccc(O)cc1O)N[N+](=O)[O-]	-27	23	15	51*	12	52*	61*	60*	86*	88*	68*
Cc1nc(Cl)sc1C(=O)Nc1ccc2ccccc2c1	0	-1	55*	20	9	29	36	32	75*	34	32
CCCCCn1c(N)c(C(=O)NCc2cccs2)c2nc3ccccc3nc21	.	-3	80*	84*	.	40	12	14	8	-2	-4
SMILES	SENP1 inh	Platelet DG rel	SENP6 block	SENP8 block-1	SENP8 block-2	SENP7 block	SENP8 confirm	SENP6 confirm	SENP7 confirm	Casp3 SENP sel	Luc interf
CN1CCN(c2ccc([N+](=O)[O-])c3no[n+]([O-])c23)CC1	84*	6	.	.	69*	.	.	.	.	.	.
CC1CCN(S(=O)(=O)c2ccc(NN=C(C#N)C#N)cc2)CC1	.	.	-12	-10	.	-6	.	.	.	.	.
Cc1cc(C=C2C(=O)N(C)C(=S)N(C)C2=O)c(C)n1C1CCCCC1	37	-3	4	-3	41*	-2	.	.	.	.	.
O=C(c1cc2c(s1)-c1ccccc1OC2)N1CCC2(CC1)OCCO2	2	19	84*	70*	-277	84*	75*	75*	94*	84*	80*
CCCC(=O)Nc1ccc(N2CCN(CC)CC2)c(Cl)c1	0	2	-28	3	14	-3	.	.	.	.	.
CCCCn1c(N)c(C(=O)NCc2cccs2)c2nc3ccccc3nc21	-20	-2	88*	93*	-257	38	10	18	17	2	2
Cc1ccc2c(c1N)C(=O)c1ccccc1C2=O	53*	.	65*	63*	29	62*	19	22	50*	25	18
CC(C)C(O)(C(=O)OCC1=CCN2CCC(O)C12)C(C)O (stereo unspecified)	-6	.	.	.	4	.	.	.	.	.	.
CC1CN(c2ccc([N+](=O)[O-])c3cccnc23)CC(C)N1 (stereo unspecified)	-52	3	4	-3	39	-1	.	.	.	.	.
NNCc1cccc(O)c1	4	24	81*	72*	7	56*	18	20	55*	52*	73*
COc1ccc(CN2C(=O)NC(=O)/C(=C/c3ccc([N+](=O)[O-])s3)C2=O)cc1	-1	2	34	11	43*	3	.	.	.	.	.
CCOC(=O)[C@]12Cc3cc(C)ccc3[C@H]1N(C1CCCCC1)C(=O)c1cc(OC)ccc12	-2	.	.	.	-4	.	.	.	.	.	.
